Compound activity from PubChem BioAssay.
MT1-MMP act inh: MT1-MMP (human) activation inhibition. HT1080 RFP-PRO-GFP cells, GFP/RFP ratio fluorescence, overnight; percent of plate control window, DMSO zero. GFP/RFP ratio change, % at 20 µM. 360,000 tested, 0.061% active. AID 651647;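 active = GFP/RFP ratio change of at least 30% with cell ATP level not reduced by more than half and red fluorescence within 50% of control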
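Assay system: HT1080 RFP-PRO-GFP cells | Dosing: 20 µM single dose, 1% DMSO | Incubation: Cells overnight before dosing, compound overnight, 37 °C, 5% CO2 | Evaluation: GFP/RFP fluorescence ratio | Control set: DMSO-only wells and HT1080 RFP-L50D-GFP cell wells as references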
iPSC survival up: enhancers of human iPSC single-cell survival; hiPSC single-cell survival, ATPlite luminescence; 100% = ROCK inhibitor wells, 0% = DMSO; survival enhancement, % at 20 µM; 360,000 tested, 0.044% active; AID 602274; in the data active = survival enhancement above about 18%;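 note: cells exposed to compounds for 16 hours before the ATP read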
Cneo AK release: causes C. neoformans cell lysis | AID 651654 | adenylate kinase release luminescence, 4 h; normalised: neutral wells 0, clomiphene wells 100 | 360,000 tested, 0.2% active | lysis activity, % at 15 µM;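 active = mean lysis activity across replicates of at least 80%, whatever share of replicates individually reach that level; inactive = mean lysis activity below 80%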
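Assay system: C. neoformans cells. Amount: yeast cell density of 5 × 10^6 cells/mL. Technique: AK luminescence. Buffer or medium: YPD. Times: static 4 h at 37 °C with compound, 1 h detection. Dosing: single-point compound dose. Read-out: lysis from increased AK signal.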
DAGLB inh: diacylglycerol lipase beta (human) inhibition | 340,000 tested, 0.059% active | inhibition, % at 5.17 µM | Q8NCG7 | HEK293T DAGLB membrane lysate, EnzChek fluorogenic substrate; in the data active = inhibition above about 34%;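 note: 0% = enzyme with vehicle and 100% = wells lacking enzyme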
Target sequence (Q8NCG7 whole entry, looked up): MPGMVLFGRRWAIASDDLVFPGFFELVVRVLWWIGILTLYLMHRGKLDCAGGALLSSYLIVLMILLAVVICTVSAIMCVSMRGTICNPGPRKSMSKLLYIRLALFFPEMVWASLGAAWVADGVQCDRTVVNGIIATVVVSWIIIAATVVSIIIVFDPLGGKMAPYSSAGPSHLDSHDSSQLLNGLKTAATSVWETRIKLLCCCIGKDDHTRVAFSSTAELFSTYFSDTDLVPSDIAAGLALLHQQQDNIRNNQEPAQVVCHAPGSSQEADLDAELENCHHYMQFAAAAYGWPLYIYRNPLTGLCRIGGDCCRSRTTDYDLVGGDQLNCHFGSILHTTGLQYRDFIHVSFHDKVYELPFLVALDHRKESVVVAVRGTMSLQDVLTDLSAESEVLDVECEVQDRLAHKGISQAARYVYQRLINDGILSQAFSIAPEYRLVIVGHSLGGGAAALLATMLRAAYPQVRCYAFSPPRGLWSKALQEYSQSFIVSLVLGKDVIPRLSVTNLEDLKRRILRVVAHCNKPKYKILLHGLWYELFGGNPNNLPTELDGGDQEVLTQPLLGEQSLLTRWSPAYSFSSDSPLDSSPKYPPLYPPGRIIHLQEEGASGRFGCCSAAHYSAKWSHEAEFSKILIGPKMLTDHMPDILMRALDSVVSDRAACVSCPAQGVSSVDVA
SKN-1 inh: inhibitors of C. elegans SKN-1. 360,000 tested, 0.49% active. inhibition, % at 21.8 µM. C. elegans VP596 Pgst-4::GFP/RFP ratio, acrylamide-induced, 24 h. AID 624304;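 active = interference check ratio from 0.5 to 1.5 plus GFP to RFP signal ratio inhibition reaching or exceeding a fixed threshold, cut at about 30% in these data, passing the limit was not always enough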
Ecoli rRNA inh: inhibits bacterial ribosomal RNA function over humanized ribosomes; AID 720706; E. coli WT GFP vs humanized-ribosome RFP mutants, fluorescence, 24 h; hits give low values; DMSO median 0, no signal -100; 350,000 tested, 1.6% active; GFP signal change (wild-type ribosome), % (concentration not given with the values);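 active = significant combined selectivity score with lowered wild-type GFP, culture density cut under 30%, mutant RFP and density less affected; inactive = any of these conditions unmet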
* hit, by the source's call. The list is not random: actives were taken first. Their share in the collection is about 1.8%.

`CCOC(=O)c1ccc(COC(=O)c2nonc2N)cc1` gave MT1-MMP act inh 2, iPSC survival up 4, Cneo AK release -1, DAGLB inh 1 and SKN-1 inh -9.
Screening CCC(=O)N1C[C@@H](C)[C@H](OC)CN(C)C(=O)c2ccc(NC(=O)c3ccno3)cc2OC[C@@H]1C returned Ecoli rRNA inh 4.
For CC(Nc1ccc(Cl)c(Cl)c1)C(=O)NN (stereo not drawn) the results were MT1-MMP act inh 1, iPSC survival up 0, Cneo AK release 2, DAGLB inh 2, SKN-1 inh -2 and Ecoli rRNA inh -26*.
`O=C(CN1C(=O)NC2(CCc3ccccc32)C1=O)Nc1cccc(Cl)c1` (stereo not drawn) gave MT1-MMP act inh 0, iPSC survival up 4, Cneo AK release -1, DAGLB inh 0, SKN-1 inh -1 and Ecoli rRNA inh -30*.
Screening CCCn1c(N2CCN(C(=O)Nc3ccc(Cl)cc3)CC2)nc2ccccc21 returned MT1-MMP act inh 1, iPSC survival up 0, Cneo AK release 3, DAGLB inh -2, SKN-1 inh -5 and Ecoli rRNA inh -26*.
`COc1ccccc1C(=O)Nc1cccc(NC(=O)c2ccccc2C)c1` gave MT1-MMP act inh -2, iPSC survival up 0, Cneo AK release -2, DAGLB inh -1, SKN-1 inh 22 and Ecoli rRNA inh -34*.
CCCNC(=O)[C@@]1(Sc2ccc(C)cc2)CC(=O)N(C2CCCCC2)[C@@H]1c1ccc(CO)cc1I was read as Cneo AK release 6.
For O=C(Nc1ccncc1)c1ccccc1F the results were MT1-MMP act inh -9, iPSC survival up 24*, Cneo AK release 0, DAGLB inh 0 and SKN-1 inh -17.
Screening CC(=O)c1sc(NC(=O)C2(F)C(F)(F)C(F)(F)C(F)(F)C(F)(F)C2(F)F)nc1C returned MT1-MMP act inh -39, iPSC survival up -1, Cneo AK release 136*, DAGLB inh 23, SKN-1 inh 2 and Ecoli rRNA inh -45.
`O=C(NCC1CC1)c1ccc2sc([C@H]3C[C@H](O)[C@@H](CO)O3)nc2c1` gave MT1-MMP act inh -7, iPSC survival up 0, Cneo AK release -1, SKN-1 inh 9 and Ecoli rRNA inh 9.
Screening O=C(C[C@@H]1C/C=C\C[C@@H](Cc2ccc(F)cc2)C(=O)OC[C@H]2CCCN2C1=O)N[C@H](CO)Cc1ccccc1 returned MT1-MMP act inh -2, iPSC survival up 0, Cneo AK release 7, DAGLB inh -1, SKN-1 inh 9 and Ecoli rRNA inh -18*.
`COC(=O)c1cc(C(=O)OC)n(Cc2ccc(F)cc2)c1C` gave MT1-MMP act inh 0, iPSC survival up -1, Cneo AK release 1, DAGLB inh -5, SKN-1 inh 2 and Ecoli rRNA inh -40*.
`O=S(=O)(NCCc1ccccc1)c1cccc2cccnc12` gave MT1-MMP act inh 0, iPSC survival up -1, DAGLB inh -3, SKN-1 inh 5 and Ecoli rRNA inh -25*.
For CCCCNC(=S)NCC(c1ccccc1)c1c[nH]c2ccccc12 (stereo not drawn) the results were MT1-MMP act inh -1, iPSC survival up -1, Cneo AK release -2, DAGLB inh -2, SKN-1 inh 16 and Ecoli rRNA inh -49*.
Screening CC[C@@H]1CC=CC[C@@H](C)Oc2ccccc2C(=O)N(C)[C@H](Cc2ccccc2)C(=O)N1 (mixture of isomers) returned Ecoli rRNA inh -4.
`Cc1noc(C)c1NC(=O)N(C)C[C@H]1Oc2ccc(NS(=O)(=O)c3cn(C)cn3)cc2CC(=O)N([C@H](C)CO)C[C@H]1C` gave Cneo AK release 102* and Ecoli rRNA inh 2.
For O=C(Nc1ccc(Cl)cc1)N1C[C@@H]2[C@H](c3ccccc31)[C@H](CO)N2C(=O)c1ccccn1 the results were Cneo AK release 0 and Ecoli rRNA inh -53*.
Screening CCCCC#Cc1ccc(C(=O)NNC(=O)Nc2cc(Cl)cc(Cl)c2)o1 returned MT1-MMP act inh -1, iPSC survival up 3, DAGLB inh 1, SKN-1 inh 5 and Ecoli rRNA inh -40*.
`Cc1ccc(Cl)cc1NC(=O)C[n+]1ccc(Cc2ccc([N+](=O)[O-])cc2)cc1` gave MT1-MMP act inh -2, iPSC survival up 1, DAGLB inh 0, SKN-1 inh 5 and Ecoli rRNA inh -51.
Screening C[C@@H]1CN([C@H](C)CO)C(=O)Cc2cc(NC(=O)Nc3ccc(F)cc3)ccc2O[C@H]1CN(C)C(=O)Nc1ccc(C(F)(F)F)cc1 returned Cneo AK release -1 and Ecoli rRNA inh -2.
For C[C@H](CO)N1C[C@H](C)[C@@H](CN(C)C(=O)Nc2ccc3c(c2)OCO3)Oc2ncc(-c3cccnc3)cc2C1=O the results were Cneo AK release -1 and Ecoli rRNA inh -2.
Screening CS(=O)(=O)Nc1ccccc1C(=O)OCC(=O)N1CCC(c2ccccc2)=N1 returned MT1-MMP act inh -1, iPSC survival up -2, Cneo AK release 0, DAGLB inh -1, SKN-1 inh 9 and Ecoli rRNA inh -32*.
`Cc1nn(CC(O)COc2ccc3c(c2)CCC3)c(C)c1Br` (stereo not drawn) gave MT1-MMP act inh -1, iPSC survival up 4, Cneo AK release -2, DAGLB inh -11 and SKN-1 inh 8.
Cc1cccc(CC(=O)NCCn2c(C)cc3ccccc32)c1 was read as MT1-MMP act inh 14, iPSC survival up 4, Cneo AK release -1, DAGLB inh -16, SKN-1 inh 38* and Ecoli rRNA inh 8.
COc1ccc(NC(=O)N(C)[C@H]2C[C@H]3c4[nH]c5ccc(-c6cccc(C)c6)cc5c4CCN3C[C@H]2[C@H](C)O)cc1 was read as MT1-MMP act inh -4, iPSC survival up -4, Cneo AK release -1, DAGLB inh 2 and SKN-1 inh 7.
`C[C@H](CO)N1C[C@H](C)[C@H](CN(C)S(=O)(=O)c2ccccc2)OCc2cn(nn2)CCCC1=O` gave Ecoli rRNA inh -1.
Screening Cc1cc(NS(=O)(=O)c2ccc(NC(=O)c3cc(-c4ccccc4Cl)nc4ccccc34)cc2)no1 returned MT1-MMP act inh 4, iPSC survival up 0, DAGLB inh 7, SKN-1 inh -4 and Ecoli rRNA inh -28.
C[C@@H]1CN([C@H](C)CO)C(=O)c2cc(NC(=O)c3ccccc3)ccc2O[C@@H](C)CCCCO[C@@H]1CN(C)S(=O)(=O)c1ccc(Cl)cc1 was read as Cneo AK release 1 and Ecoli rRNA inh -1.
`COc1ccc(NS(=O)(=O)c2cc(N)ccc2N2CCOCC2)cc1` gave MT1-MMP act inh 2, iPSC survival up 0, Cneo AK release 10, DAGLB inh 0, SKN-1 inh 8 and Ecoli rRNA inh -5.
